Bioassay records (PubChem)
MrgX1 agonist = activates human MrgX1 receptor signaling | 310,000 compounds, 0.44% hits | Q96LB2 | MrgX1-HEK293 cells, Fluo-4 calcium fluorescence, agonist mode; active compounds read high | AID 588627 | B-score at 10 µM;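 active = calcium response B-score plate-corrected fluorescence ratio at least 3 library SD, with starting fluorescence B-score inside 5 SD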
Target sequence (Q96LB2 whole entry, looked up): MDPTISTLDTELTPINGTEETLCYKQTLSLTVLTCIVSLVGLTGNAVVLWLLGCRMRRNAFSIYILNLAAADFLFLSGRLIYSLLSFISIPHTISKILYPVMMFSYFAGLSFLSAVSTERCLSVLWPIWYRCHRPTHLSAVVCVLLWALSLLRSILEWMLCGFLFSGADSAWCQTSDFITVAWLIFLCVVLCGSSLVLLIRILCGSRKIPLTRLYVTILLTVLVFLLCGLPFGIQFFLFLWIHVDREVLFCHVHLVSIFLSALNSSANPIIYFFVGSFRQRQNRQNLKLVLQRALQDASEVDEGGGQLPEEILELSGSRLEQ
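Material: MrgX1-expressing HEK293 cells; input: 15,000 cells per well; doses: test compound given as first of three sequential additions; schedule: overnight plating before 1 h dye loading; technique: Fluo-4 NW calcium-flux fluorescence, kinetic read; evaluation: baseline-normalised fluorescence change ratio, B-scored; control set: plate-wise positive and negative controls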
MrgX1 antag = human MrgX1 receptor antagonism, primary screen; Q96LB2; MRGX1-HEK293 calcium flux, Fluo-4, BAM8-22 antagonism; active compounds read low; B-score at 10 µM; 310,000 compounds, 1.3% hits; AID 588676;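 active = calcium-response B-score plate-corrected more than 3 library SD below zero, starting fluorescence within 5 deviations, no agonist response on first addition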;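 note: peak minus trough fluorescence over baseline after final BAM8-22 challenge near maximal dose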
RGS4 pot = RGS4 potentiation or activation. 310,000 compounds, 0.92% hits. HEK293 M3R/inducible RGS4, carbachol calcium flux Fluo4; active compounds read low. B-score at 10 µM;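 active = B-score of the integrated calcium signal more than 4 SD below the library mean, with starting fluorescence not abnormally high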;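 note: negative B-score means reduced calcium response which marks RGS4 activation or potentiation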
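test system = M3R-expressing HEK293 line, RGS4 induced by doxycycline | probe or stimulus = carbachol at ECmax as muscarinic agonist stimulus | timing = dye loading 30 min 37 °C, buffer rest 30 min RT | signal = calcium dye Fluo4 fluorescence | evaluation = B score from integrated fluorescence ratio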
RGS4 block = human RGS4 inhibition; P49798; HEK293 M3R/RGS4 inducible, Fluo-4 calcium flux; active compounds read high; triggered by carbachol at its EC20; B-score at 10 µM; 310,000 compounds, 0.45% hits; AID 463165;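 active = B-score, a plate-corrected calcium signal, over three deviations above library mean, with baseline fluorescence within five deviations of library mean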;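 note: RGS4 expression induced by doxycycline in cells with stable M3 receptor; B-score is computed from the integrated fluorescence ratio over baseline after carbachol; higher B-score means a larger calcium signal and so more RGS4 inhibition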
Target sequence (P49798 whole entry, looked up): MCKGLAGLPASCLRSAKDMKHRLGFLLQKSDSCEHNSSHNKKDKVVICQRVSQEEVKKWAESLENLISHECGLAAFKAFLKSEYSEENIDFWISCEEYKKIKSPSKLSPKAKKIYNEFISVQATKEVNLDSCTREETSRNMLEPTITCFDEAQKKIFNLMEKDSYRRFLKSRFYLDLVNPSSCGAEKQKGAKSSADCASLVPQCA
MrgX1 PAM = allosterically activates human MrgX1 receptor signaling. Q96LB2. MrgX1-HEK293, Fluo-4 calcium flux, FDSS; active compounds read high. B-score at 10 µM. 310,000 compounds, 0.63% hits. AID 588675;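 active = plate-corrected calcium response at least 3 library SD above typical, normal starting fluorescence, not activating the receptor alone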;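 note: compound read alongside a low EC10 to EC30 dose of BAM8-22 agonist; peak minus trough fluorescence over baseline measured at the second addition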
MrgX1 ant reconf = reconfirmed antagonist of human MrgX1 receptor signaling; shares compounds with MrgX1 antag; MrgX1-HEK293, BAM8-22 calcium flux, Fluo-4; active compounds read low; remaining BAM8-22 calcium response % of control (active compounds read low), % at 10 µM; 2,300 compounds, 19% hits;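 active = remaining agonist calcium response no higher than 100% minus 3 SD of agonist-only control wells, with starting fluorescence near control levels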;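 note: agonist BAM8-22 given at a near maximal EC90 to ECmax level; peak minus minimum fluorescence divided by baseline after agonist addition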
HEK293 Ca flux = counter-screen for MrgX1 antagonists: effect in parental HEK293 cells | shares compounds with MrgX1 antag | Fluo-4 calcium fluorescence, FDSS | fluorescence ratio F(max-min)/F0 at 10 µM | 4,000 compounds, 2% hits;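 active = duplicate-averaged calcium fluorescence ratio at least three times the standard deviation of buffer wells, a nonspecific response in parental cells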
HEK293 Ca counter = counter-screen for MrgX1 allosteric activators: effect in parental HEK293 cells. shares compounds with MrgX1 antag. parental HEK293 calcium flux, Fluo-4 fluorescence ratio; active compounds read high. fluorescence ratio F(max-min)/F0 at 10 µM. 4,000 compounds, 0.4% hits. AID 624114;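 active = calcium fluorescence ratio, averaged over duplicates, at least 3 SD of the buffer-well ratio, meaning a nonspecific response in receptor-free cells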;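 note: untransfected parental HEK293 lacking MrgX1 used as counterscreen for MrgX1 allosteric activators; fluorescence change taken during the second addition on a kinetic imager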
HEK293 Ca cntr2 = MrgX1 activator counter-screen hit in parental HEK293 cells; shares compounds with MrgX1 antag; 4,000 compounds, 8.7% hits; fluorescence ratio F(max-min)/F0 at 10 µM; AID 624115; Fluo-4 calcium fluorescence (FDSS); active compounds read high;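 active = calcium fluorescence ratio at least three times the spread of buffer wells, meaning a non-specific response in parental cells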
Hits are given with their value. In the library only some 3.5% were active in any assay of this set; here they are far more common.

Screening Cc1oc2c(CN(C)C)c(O)ccc2c(=O)c1-c1ccc2ccccc2n1 returned MrgX1 agonist inactive, MrgX1 antag -8.6, RGS4 pot inactive, RGS4 block inactive, MrgX1 PAM inactive, MrgX1 ant reconf inactive, HEK293 Ca flux inactive, HEK293 Ca counter inactive and HEK293 Ca cntr2 inactive.
`COc1ccc(CC(=O)N(C)C2CCCCC2)cc1S(=O)(=O)N1CCOCC1` gave MrgX1 agonist inactive, MrgX1 antag -4.6, RGS4 pot inactive, RGS4 block inactive, MrgX1 PAM inactive, MrgX1 ant reconf inactive, HEK293 Ca flux inactive, HEK293 Ca counter inactive and HEK293 Ca cntr2 inactive.
`Cc1cc(C)cc(NC(=O)c2cc(S(=O)(=O)N3CCCC3)cn2C)c1` gave MrgX1 agonist inactive, MrgX1 antag -6.9, RGS4 pot inactive, RGS4 block inactive, MrgX1 PAM inactive, MrgX1 ant reconf inactive, HEK293 Ca flux inactive, HEK293 Ca counter inactive and HEK293 Ca cntr2 inactive.
O=C(NCc1ccco1)c1cc(-c2ccccc2)nc2ccccc12 was read as MrgX1 agonist inactive, MrgX1 antag -5.31, RGS4 pot inactive, RGS4 block inactive, MrgX1 PAM inactive, MrgX1 ant reconf inactive, HEK293 Ca flux inactive, HEK293 Ca counter inactive and HEK293 Ca cntr2 inactive.
Screening Cc1ccc(NC(=S)Nc2ccc(Br)cc2)cc1 returned MrgX1 agonist inactive, MrgX1 antag -5.8, RGS4 pot inactive, RGS4 block inactive, MrgX1 PAM inactive, MrgX1 ant reconf 59%, HEK293 Ca flux inactive, HEK293 Ca counter inactive and HEK293 Ca cntr2 inactive.
Screening O=C(O)c1cccc(Nc2nc(Nc3ccccc3)nc(N3CCCC3)n2)c1 returned MrgX1 agonist inactive, MrgX1 antag inactive, RGS4 pot inactive, RGS4 block inactive and MrgX1 PAM inactive.
Screening Cc1c(CCC(=O)O)c(=O)oc2cc3occ(-c4ccc(Br)cc4)c3cc12 returned MrgX1 agonist inactive, MrgX1 antag inactive, RGS4 pot inactive, RGS4 block inactive and MrgX1 PAM inactive.
Cc1onc(-c2ccccc2Cl)c1C(=O)NC(=S)Nc1ccc(C(C)(C)C)cc1 was read as MrgX1 agonist inactive, MrgX1 antag inactive, RGS4 pot inactive, RGS4 block inactive and MrgX1 PAM inactive.
Screening CC1CN(c2ccc(S(=O)(=O)N3CCCC3)cn2)CC(C)O1 (configuration not stated) returned MrgX1 agonist inactive, MrgX1 antag inactive, RGS4 pot inactive, RGS4 block inactive and MrgX1 PAM inactive.
Screening CC(=O)Nc1ccc(NC(=O)CCc2nc3sc4c(c3c(=O)[nH]2)CCCC4)cc1 returned MrgX1 agonist inactive, MrgX1 antag -4.6, RGS4 pot inactive, RGS4 block inactive, MrgX1 PAM inactive, MrgX1 ant reconf inactive, HEK293 Ca flux inactive, HEK293 Ca counter inactive and HEK293 Ca cntr2 inactive.
Screening COc1cc2c(cc1OC)C(C)N(C(=O)c1ccc(Cl)c(S(=O)(=O)N3CCCCC3)c1)CC2 (configuration not stated) returned MrgX1 agonist inactive, MrgX1 antag inactive, RGS4 pot inactive, RGS4 block inactive and MrgX1 PAM inactive.
Screening CCOC(=O)c1c(C)[nH]c(C)c1C(=O)CSc1nc2ccccc2c(=O)n1-c1ccc(F)cc1 returned MrgX1 agonist inactive, MrgX1 antag -5.26, RGS4 pot inactive, RGS4 block inactive, MrgX1 PAM inactive, MrgX1 ant reconf 82.5%, HEK293 Ca flux inactive, HEK293 Ca counter inactive and HEK293 Ca cntr2 inactive.
For CCc1cccc(CC)c1NC(=O)C1CCN(C(=O)c2ccco2)CC1 the results were MrgX1 agonist inactive, MrgX1 antag inactive, RGS4 pot inactive, RGS4 block inactive and MrgX1 PAM inactive.
